Reference: ChEMBL document CHEMBL1155370, “Discovery and initial SAR of pyrimidin-4-yl-1H-imidazole derivatives with antiproliferative activity against melanoma cell lines” (Bioorg Med Chem Lett, 2010)
One block for each compound: values may come before it. The source made the active and inactive calls. The rule behind the calls is not given here.

Key:
[1] = (§1) Growth inhibition of human WM3629 cells by MTT assay; assay type: functional
Summary of the method: (§2)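 WM3629 cells kept in Tu2% medium. They were seeded at 5×10^3 cells/well, rested 24 h, then exposed to a 12-point three-fold serial dilution. GI50 was taken from an MTT reduction assay read at 590 nm.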

[2] = (§3) Growth inhibition of human A375P cells by MTT assay; assay type: functional
Summary of the method: (§4)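 A375P cells grown in DMEM with 10% FBS and 1% penicillin/streptomycin at 37 °C in 5% CO2. Cells were detached with trypsin-EDTA, seeded at 5×10^3 cells/well and left 24 h. They were then treated with a 12-point three-fold serial dilution. Viability was read by MTT reduction assay as absorbance at 590 nm.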

[3] = Selectivity ratio of GI50 for human WM3629 cells to GI50 for human A375P cells; assay type: functional
[4] = target: Tyrosine-protein kinase Lyn (Homo sapiens) (UniProt P07948); assay: Inhibition of LYN at 10 uM
Summary of the method: (§5)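 Single-dose panel screen across 30 kinases at 10 µM, run in duplicate; % inhibition reported.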

[5] = target: Proto-oncogene tyrosine-protein kinase Src (Homo sapiens) (UniProt P12931); assay: Inhibition of c-Src at 10 uM; summary of the method: as §5
[6] = target: Mitogen-activated protein kinase 1 (Homo sapiens) (UniProt P28482); assay: Inhibition of ERK2 at 10 uM; summary of the method: as §5
[7] = target: Serine/threonine-protein kinase mTOR (Homo sapiens) (UniProt P42345); assay: Inhibition of mTOR at 10 uM; summary of the method: as §5
[8] = target: ALK tyrosine kinase receptor (Homo sapiens) (UniProt Q9UM73); assay: Inhibition of ALK at 10 uM; summary of the method: as §5
[9] = Inhibition of PKA at 10 uM
Summary of the method: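 Single-concentration screen at 10 µM within a 30-kinase panel, run in duplicate; read-out is percent inhibition of kinase activity.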

[10] = target: Receptor-type tyrosine-protein kinase FLT3 (Homo sapiens) (UniProt P36888); assay: Inhibition of human FLT3 at 10 uM; summary of the method: as §5
[11] = target: Tyrosine-protein kinase JAK3 (Homo sapiens) (UniProt P52333); assay: Inhibition of JAK3 at 10 uM; summary of the method: as §5
[12] = target: Serine/threonine-protein kinase PAK 4 (Homo sapiens) (UniProt O96013); assay: Inhibition of PAK4 at 10 uM; summary of the method: as §5
[13] = target: Mitogen-activated protein kinase 14 (Homo sapiens) (UniProt Q16539); assay: Inhibition of p38alpha at 10 uM; summary of the method: as §5
[14] = target: Insulin-like growth factor 1 receptor (Homo sapiens) (UniProt P08069); assay: Inhibition of IGF1R at 10 uM; summary of the method: as §5
[15] = target: Epidermal growth factor receptor (Homo sapiens) (UniProt P00533); assay: Inhibition of EGFR at 10 uM; summary of the method: as §5
[16] = target: Mitogen-activated protein kinase 8 (Homo sapiens) (UniProt P45983); assay: Inhibition of JNK1 at 10 uM; summary of the method: as §5
[17] = target: RAC-alpha serine/threonine-protein kinase (Homo sapiens) (UniProt P31749); assay: Inhibition of AKT1 at 10 uM; summary of the method: as §5
[18] = target: Macrophage-stimulating protein receptor (Homo sapiens) (UniProt Q04912); assay: Inhibition of RON at 10 uM; summary of the method: as §5
[19] = target: DNA-dependent protein kinase catalytic subunit (Homo sapiens) (UniProt P78527); assay: Inhibition of DNA-PK at 10 uM; summary of the method: as §5
[20] = target: RAF proto-oncogene serine/threonine-protein kinase (Homo sapiens) (UniProt P04049); assay: Inhibition of cRAF at 10 uM; summary of the method: as §5
[21] = target: Myotonin-protein kinase (Homo sapiens) (UniProt Q09013); assay: Inhibition of DMPK at 10 uM; summary of the method: as §5
[22] = target: Dual specificity mitogen-activated protein kinase kinase 1 (Homo sapiens) (UniProt Q02750); assay: Inhibition of MEK1 at 10 uM; summary of the method: as §5
[23] = target: Focal adhesion kinase 1 (Homo sapiens) (UniProt Q05397); assay: Inhibition of human FAK at 10 uM; summary of the method: as §5
[24] = target: Cyclin-dependent kinase 5/CDK5 activator 1 (Homo sapiens) (UniProt Q00535+Q15078); assay: Inhibition of CDK5/p25 at 10 uM; assay type: protein-complex assay; summary of the method: as §5
[25] = target: Serine/threonine-protein kinase Chk1 (Homo sapiens) (UniProt O14757); assay: Inhibition of CHK1 at 10 uM; summary of the method: as §5
[26] = target: Glycogen synthase kinase-3 beta (Homo sapiens) (UniProt P49841); assay: Inhibition of GSK3-beta at 10 uM; summary of the method: as §5
[27] = target: Tyrosine-protein kinase SYK (Homo sapiens) (UniProt P43405); assay: Inhibition of SYK at 10 uM; summary of the method: as §5
[28] = target: Protein kinase C alpha type (Homo sapiens) (UniProt P17252); assay: Inhibition of PKCalpha at 10 uM; summary of the method: as §5
[29] = target: Proto-oncogene tyrosine-protein kinase ROS (Homo sapiens) (UniProt P08922); assay: Inhibition of ROS at 10 uM; summary of the method: as §5
[30] = target: Ribosomal protein S6 kinase beta-1 (Homo sapiens) (UniProt P23443); assay: Inhibition of p70S6K at 10 uM; summary of the method: as §5
[31] = target: BDNF/NT-3 growth factors receptor (Homo sapiens) (UniProt Q16620); assay: Inhibition of TrkB at 10 uM; summary of the method: as §5
[32] = target: Cyclin-dependent kinase 1/cyclin B1 (Homo sapiens) (UniProt P06493+P14635); assay: Inhibition of CDK1/cyclin B at 10 uM; assay type: protein-complex assay; summary of the method: as §5
[33] = target: Cyclin-dependent kinase 2/cyclin E1 (Homo sapiens) (UniProt P24864+P24941); assay: Inhibition of CDK2/cyclin E at 10 uM; assay type: protein-complex assay; summary of the method: as §5
[34] = Growth inhibition of human A375P cells at 8.05 uM by MTT assay relative to total growth; assay type: functional; conditions: read-out: GI
[35] = Growth inhibition of human A375P cells at 164 uM by MTT assay relative to total growth; assay type: functional; conditions: read-out: GI
[36] = tested on: A375P; assay: as §3; assay type: functional; summary of the method: as §4
[37] = tested on: WM3629; assay: as §1; assay type: functional; summary of the method: as §2

Sequence of Tyrosine-protein kinase Lyn (Homo sapiens) (P07948 2-512 limits assumed): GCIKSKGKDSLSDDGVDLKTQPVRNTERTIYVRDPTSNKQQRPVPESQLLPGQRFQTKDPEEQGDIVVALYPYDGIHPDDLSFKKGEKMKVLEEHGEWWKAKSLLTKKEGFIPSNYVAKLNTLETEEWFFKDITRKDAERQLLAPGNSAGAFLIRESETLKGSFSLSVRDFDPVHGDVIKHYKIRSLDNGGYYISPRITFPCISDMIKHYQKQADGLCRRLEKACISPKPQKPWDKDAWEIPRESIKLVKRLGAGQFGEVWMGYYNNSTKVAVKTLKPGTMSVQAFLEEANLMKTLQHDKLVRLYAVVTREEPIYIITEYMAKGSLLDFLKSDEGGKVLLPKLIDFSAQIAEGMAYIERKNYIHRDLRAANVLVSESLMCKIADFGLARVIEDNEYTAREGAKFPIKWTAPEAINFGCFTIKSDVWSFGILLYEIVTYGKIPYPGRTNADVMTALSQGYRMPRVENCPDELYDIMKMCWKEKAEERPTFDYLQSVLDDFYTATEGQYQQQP
Sequence of RAC-alpha serine/threonine-protein kinase (Homo sapiens) (P31749 whole entry): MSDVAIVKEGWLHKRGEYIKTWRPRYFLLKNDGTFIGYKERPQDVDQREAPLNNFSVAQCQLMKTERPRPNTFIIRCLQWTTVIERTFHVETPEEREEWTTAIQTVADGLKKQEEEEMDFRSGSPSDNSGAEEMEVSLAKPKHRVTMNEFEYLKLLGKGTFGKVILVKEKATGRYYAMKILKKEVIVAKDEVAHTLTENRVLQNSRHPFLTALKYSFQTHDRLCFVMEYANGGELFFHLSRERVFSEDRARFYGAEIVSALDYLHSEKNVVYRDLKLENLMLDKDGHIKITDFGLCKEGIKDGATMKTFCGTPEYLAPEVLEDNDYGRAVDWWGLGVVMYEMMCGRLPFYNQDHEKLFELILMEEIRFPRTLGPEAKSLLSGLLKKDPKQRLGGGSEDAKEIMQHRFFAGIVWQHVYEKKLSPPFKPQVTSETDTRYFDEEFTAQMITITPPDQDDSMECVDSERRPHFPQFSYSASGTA
Sequence of Proto-oncogene tyrosine-protein kinase ROS (Homo sapiens) (P08922 whole entry): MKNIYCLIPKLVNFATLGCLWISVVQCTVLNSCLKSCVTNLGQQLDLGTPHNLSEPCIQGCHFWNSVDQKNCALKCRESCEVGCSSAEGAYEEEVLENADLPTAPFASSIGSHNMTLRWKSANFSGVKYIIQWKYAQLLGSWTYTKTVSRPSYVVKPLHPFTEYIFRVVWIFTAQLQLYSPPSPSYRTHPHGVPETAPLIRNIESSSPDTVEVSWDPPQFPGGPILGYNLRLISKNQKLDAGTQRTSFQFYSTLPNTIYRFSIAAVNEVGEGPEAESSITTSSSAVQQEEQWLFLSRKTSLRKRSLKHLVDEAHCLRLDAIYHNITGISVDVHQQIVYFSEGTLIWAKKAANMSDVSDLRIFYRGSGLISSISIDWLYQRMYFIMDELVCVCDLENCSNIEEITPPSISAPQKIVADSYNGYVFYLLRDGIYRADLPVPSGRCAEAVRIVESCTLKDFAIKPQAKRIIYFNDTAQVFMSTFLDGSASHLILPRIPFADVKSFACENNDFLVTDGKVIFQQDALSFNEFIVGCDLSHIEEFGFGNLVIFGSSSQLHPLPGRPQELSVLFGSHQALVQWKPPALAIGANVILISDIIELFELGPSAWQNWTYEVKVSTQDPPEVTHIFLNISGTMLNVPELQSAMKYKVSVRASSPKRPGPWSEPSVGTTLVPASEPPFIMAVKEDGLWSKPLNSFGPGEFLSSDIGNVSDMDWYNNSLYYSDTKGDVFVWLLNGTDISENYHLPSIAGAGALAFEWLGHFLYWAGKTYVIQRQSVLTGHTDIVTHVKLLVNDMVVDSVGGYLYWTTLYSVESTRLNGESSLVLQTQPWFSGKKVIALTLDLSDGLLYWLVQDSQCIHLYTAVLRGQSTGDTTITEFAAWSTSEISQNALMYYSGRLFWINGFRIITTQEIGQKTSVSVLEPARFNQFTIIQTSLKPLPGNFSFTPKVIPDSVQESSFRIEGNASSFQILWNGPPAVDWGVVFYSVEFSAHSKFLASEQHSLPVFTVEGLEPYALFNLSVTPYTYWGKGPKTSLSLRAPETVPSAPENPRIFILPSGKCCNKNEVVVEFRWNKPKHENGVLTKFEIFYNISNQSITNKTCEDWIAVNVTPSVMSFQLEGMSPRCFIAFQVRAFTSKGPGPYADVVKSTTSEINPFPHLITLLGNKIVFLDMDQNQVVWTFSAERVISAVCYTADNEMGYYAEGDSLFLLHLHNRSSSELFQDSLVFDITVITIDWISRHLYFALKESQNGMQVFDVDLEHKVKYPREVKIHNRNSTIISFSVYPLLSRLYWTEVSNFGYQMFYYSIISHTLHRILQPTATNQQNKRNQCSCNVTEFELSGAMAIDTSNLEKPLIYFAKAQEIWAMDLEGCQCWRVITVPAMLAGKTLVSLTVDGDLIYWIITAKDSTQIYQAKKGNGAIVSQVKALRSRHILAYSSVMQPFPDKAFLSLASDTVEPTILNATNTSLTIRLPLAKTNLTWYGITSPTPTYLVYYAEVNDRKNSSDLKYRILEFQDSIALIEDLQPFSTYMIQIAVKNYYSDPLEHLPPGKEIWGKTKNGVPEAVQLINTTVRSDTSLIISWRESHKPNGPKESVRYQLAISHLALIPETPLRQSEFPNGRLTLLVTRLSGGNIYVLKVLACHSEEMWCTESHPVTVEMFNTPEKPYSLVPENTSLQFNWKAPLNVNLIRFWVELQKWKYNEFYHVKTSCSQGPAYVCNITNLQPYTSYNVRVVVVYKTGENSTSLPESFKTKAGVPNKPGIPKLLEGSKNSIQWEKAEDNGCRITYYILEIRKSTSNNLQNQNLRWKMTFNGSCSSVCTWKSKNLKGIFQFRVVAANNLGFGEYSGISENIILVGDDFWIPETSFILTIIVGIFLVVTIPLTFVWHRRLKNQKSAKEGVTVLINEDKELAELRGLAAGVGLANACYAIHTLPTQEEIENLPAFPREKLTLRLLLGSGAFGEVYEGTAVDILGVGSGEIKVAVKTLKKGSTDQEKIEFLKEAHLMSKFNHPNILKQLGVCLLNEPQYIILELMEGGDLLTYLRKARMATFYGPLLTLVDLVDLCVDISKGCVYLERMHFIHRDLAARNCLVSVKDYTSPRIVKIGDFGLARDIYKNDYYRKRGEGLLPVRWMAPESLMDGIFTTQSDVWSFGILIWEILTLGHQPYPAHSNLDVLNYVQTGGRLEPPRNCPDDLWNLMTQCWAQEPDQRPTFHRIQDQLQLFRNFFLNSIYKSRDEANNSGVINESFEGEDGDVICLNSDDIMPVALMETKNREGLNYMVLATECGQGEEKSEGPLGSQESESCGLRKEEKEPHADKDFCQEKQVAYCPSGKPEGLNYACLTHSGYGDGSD
Sequence of Dual specificity mitogen-activated protein kinase kinase 1 (Homo sapiens) (Q02750 whole entry): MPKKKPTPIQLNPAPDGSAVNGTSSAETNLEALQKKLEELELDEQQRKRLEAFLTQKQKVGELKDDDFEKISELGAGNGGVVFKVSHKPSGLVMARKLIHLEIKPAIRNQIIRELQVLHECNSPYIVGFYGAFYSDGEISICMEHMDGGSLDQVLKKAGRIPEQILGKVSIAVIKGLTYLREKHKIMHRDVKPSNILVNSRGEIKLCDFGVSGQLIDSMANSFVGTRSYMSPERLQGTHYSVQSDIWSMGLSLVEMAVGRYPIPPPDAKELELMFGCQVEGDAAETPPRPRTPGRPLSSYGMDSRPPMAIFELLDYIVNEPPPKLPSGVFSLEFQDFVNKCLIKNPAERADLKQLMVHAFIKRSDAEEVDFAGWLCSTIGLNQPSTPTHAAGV
Sequence of Cyclin-dependent kinase 5/CDK5 activator 1 (Homo sapiens) (Q00535 whole entry): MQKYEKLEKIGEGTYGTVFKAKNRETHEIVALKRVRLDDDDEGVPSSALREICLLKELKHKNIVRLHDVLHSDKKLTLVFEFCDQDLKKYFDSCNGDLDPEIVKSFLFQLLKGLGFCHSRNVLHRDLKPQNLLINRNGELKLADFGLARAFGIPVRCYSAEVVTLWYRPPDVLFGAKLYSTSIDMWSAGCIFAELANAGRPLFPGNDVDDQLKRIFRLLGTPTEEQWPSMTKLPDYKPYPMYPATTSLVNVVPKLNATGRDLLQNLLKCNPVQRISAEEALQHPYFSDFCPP
Sequence of Cyclin-dependent kinase 5/CDK5 activator 1 (Homo sapiens) (Q15078 99-307 partner limits assumed): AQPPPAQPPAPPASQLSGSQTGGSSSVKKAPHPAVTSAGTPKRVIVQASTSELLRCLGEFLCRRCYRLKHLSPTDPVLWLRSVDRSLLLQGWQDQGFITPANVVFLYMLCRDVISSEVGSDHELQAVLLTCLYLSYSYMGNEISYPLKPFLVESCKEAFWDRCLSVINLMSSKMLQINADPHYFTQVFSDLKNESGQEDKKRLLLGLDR

SMILES: C[C@H](O)CNc1nccc(-n2ccnc2-c2ccc(NC(=O)Nc3ccc(Cl)c(C(F)(F)F)c3)cc2)n1
GI50 [1]: 4.43 µM | GI50 [2]: 10.1 µM

SMILES: C[C@H](O)CNc1nccc(-n2ccnc2-c2cccc(NC(=O)Nc3ccc(N4CCOCC4)c(C(F)(F)F)c3)c2)n1
GI50 [1]: 3.28 µM | RatioGI50 [3]: 5 | GI50 [2]: 34.6 µM

inhibition [4]: 21% | inhibition [5]: < 0% | inhibition [6]: 10% | inhibition [7]: 1.5% | inhibition [8]: 0.8% | inhibition [9]: 6.8% | inhibition [10]: 82% | inhibition [11]: 0.21% | inhibition [12]: < 0% | inhibition [13]: 89% | inhibition [14]: 3.6% | inhibition [15]: 1.7% | inhibition [16]: < 0% | inhibition [17]: 5.1% | inhibition [18]: 5% | inhibition [19]: 9.4% | inhibition [20]: 99% | inhibition [21]: 7.6% | inhibition [22]: < 0% | inhibition [23]: 0% | inhibition [24]: 2.4% | inhibition [25]: 5.9% | inhibition [26]: 14% | inhibition [27]: 13% | inhibition [28]: 1.1% | inhibition [29]: 0.19% | inhibition [30]: 17% | inhibition [31]: < 0% | inhibition [32]: 21% | inhibition [33]: < 0%
SMILES: C[C@H](O)CNc1nccc(-n2ccnc2-c2cccc(NC(=O)c3ccc(Cl)c(C(F)(F)F)c3)c2)n1
GI50 [1]: 0.62 µM | RatioGI50 [3]: 5 | GI50 [2]: 4.49 µM

SMILES: C[C@H](O)CNc1nccc(-n2ccnc2-c2ccc(NC(=O)c3coc(-c4cc(C(F)(F)F)ccc4Cl)c3)cc2)n1
GI50 [1]: > 100 µM | GI50 [2]: 2.23 µM

SMILES: Cc1cn(-c2cc(C(=O)Nc3cccc(-c4nccn4-c4ccnc(NC[C@H](C)O)n4)c3)cc(C(F)(F)F)c2)cn1
GI50 [1]: 3.49 µM | RatioGI50 [3]: 5 | GI50 [2]: 6.72 µM

SMILES: C[C@H](O)CNc1nccc(-n2ccnc2-c2ccc(NC(=O)Nc3ccc(Cl)c(Cl)c3)cc2)n1
GI50 [1]: 2.45 µM | GI50 [2]: 17.8 µM

SMILES: C[C@H](O)CNc1nccc(-n2ccnc2-c2ccc(NC(=O)c3cc(-c4ccc(Cl)cc4)on3)cc2)n1
GI50 [1]: > 100 µM | GI50 [2]: > 100 µM

SMILES: C[C@H](O)CNc1nccc(-n2ccnc2-c2ccc(NC(=O)Nc3cccc(C(F)(F)F)c3)cc2)n1
GI50 [1]: 12.9 µM | GI50 [2]: 7.19 µM

SMILES: CNC(=O)c1cc(Oc2ccc(NC(=O)Nc3ccc(Cl)c(C(F)(F)F)c3)cc2)ccn1 [SORAFENIB]
GI50 [1]: 0.78 µM | GI50 [2]: 5.58 µM

SMILES: C[C@H](O)CNc1nccc(-n2ccnc2-c2ccc(NC(=O)c3ccc(N4CCOCC4)c(C(F)(F)F)c3)cc2)n1
GI50 [1]: > 100 µM | GI50 [2]: > 100 µM

SMILES: COc1ccc(-c2cc(C(=O)Nc3ccc(-c4nccn4-c4ccnc(NC[C@H](C)O)n4)cc3)co2)cc1
GI50 [1]: > 100 µM | GI50 [2]: 8.05 µM | inhibition of growth at 8.05 µM [34]: < 66%

SMILES: C[C@H](O)CNc1nccc(-n2ccnc2-c2cccc(NC(=O)c3ccc(N4CCOCC4)c(C(F)(F)F)c3)c2)n1
GI50 [1]: 7.37 µM | RatioGI50 [3]: 5 | GI50 [2]: 28.3 µM

SMILES: C[C@H](O)CNc1nccc(-n2ccnc2-c2ccc(NC(=O)c3ccc(Cl)c(C(F)(F)F)c3)cc2)n1
GI50 [1]: > 100 µM | GI50 [2]: 79.2 µM

SMILES: C[C@H](O)CNc1nccc(-n2ccnc2-c2ccc(NC(=O)c3cc(N4CCOCC4)cc(C(F)(F)F)c3)cc2)n1
GI50 [1]: 2.25 µM | GI50 [2]: 35.6 µM

SMILES: C[C@H](O)CNc1nccc(-n2ccnc2C(=O)c2ccc(NC(=O)c3ccc(Cl)c(C(F)(F)F)c3)cc2)n1
GI50 [1]: 1.37 µM | GI50 [2]: 2.51 µM

SMILES: C[C@H](O)CNc1nccc(-n2ccnc2-c2cccc(NC(=O)Nc3cccc(C(F)(F)F)c3)c2)n1
GI50 [1]: 7.86 µM | RatioGI50 [3]: 5 | GI50 [2]: 19.2 µM

SMILES: C[C@H](O)CNc1nccc(-n2ccnc2C(=O)c2ccc(NC(=O)Nc3ccc(Cl)c(C(F)(F)F)c3)cc2)n1
GI50 [1]: 3.51 µM | GI50 [2]: 9.29 µM

SMILES: C[C@H](O)CNc1nccc(-n2ccnc2-c2cccc(NC(=O)c3cc(N4CCN(C)CC4)cc(C(F)(F)F)c3)c2)n1
GI50 [1]: 9.13 µM | RatioGI50 [3]: 5 | GI50 [2]: 10.4 µM

SMILES: C[C@H](O)CNc1nccc(-n2ccnc2-c2cccc(NC(=O)c3cc(-c4ccc(Cl)cc4)on3)c2)n1
GI50 [1]: > 100 µM | RatioGI50 [3]: 5 | GI50 [2]: 164 µM | inhibition of growth at 164 µM [35]: < 66%

SMILES: C[C@H](O)CNc1nccc(-n2ccnc2-c2cccc(NC(=O)c3ncc(-c4ccncc4)s3)c2)n1
GI50 [1]: 13.8 µM | RatioGI50 [3]: 5 | GI50 [2]: > 100 µM

GI50 [36]: inactive
SMILES: COc1ccc(-c2cc(C(=O)Nc3cccc(-c4nccn4-c4ccnc(NC[C@H](C)O)n4)c3)co2)cc1
GI50 [1]: 22.3 µM | RatioGI50 [3]: 5

SMILES: C[C@H](O)CNc1nccc(-n2ccnc2-c2cccc(NC(=O)Nc3ccc(Cl)c(Cl)c3)c2)n1
GI50 [1]: 0.65 µM | RatioGI50 [3]: 5 | GI50 [2]: 5.93 µM

SMILES: C[C@H](O)CNc1nccc(-n2ccnc2-c2cccc(NC(=O)Nc3ccc(Cl)c(C(F)(F)F)c3)c2)n1
GI50 [1]: > 100 µM | RatioGI50 [3]: 5 | GI50 [2]: 58.2 µM

SMILES: C[C@H](O)CNc1nccc(-n2ccnc2-c2ccc(NC(=O)c3ncc(-c4ccncc4)s3)cc2)n1
GI50 [1]: > 100 µM | GI50 [2]: 139 µM

GI50 [36]: inactive
SMILES: C[C@H](O)CNc1nccc(-n2ccnc2-c2cccc(NC(=O)c3cccc(C(F)(F)F)c3)c2)n1
GI50 [37]: inactive | RatioGI50 [3]: 5

SMILES: C[C@H](O)CNc1nccc(-n2ccnc2-c2ccc(NC(=O)Nc3cccc(Cl)c3)cc2)n1
GI50 [1]: 4.99 µM | GI50 [2]: 3.19 µM

SMILES: Cc1ccc2nc(NC(=O)Nc3cccc(-c4nccn4-c4ccnc(NC[C@H](C)O)n4)c3)sc2c1
GI50 [1]: 4.54 µM | RatioGI50 [3]: 5 | GI50 [2]: 19.4 µM

SMILES: C[C@H](O)CNc1nccc(-n2ccnc2-c2cccc(NC(=O)c3coc(-c4cc(C(F)(F)F)ccc4Cl)c3)c2)n1
GI50 [37]: inactive | RatioGI50 [3]: 5

SMILES: C[C@H](O)CNc1nccc(-n2ccnc2-c2cccc(NC(=O)Nc3cccc(Cl)c3)c2)n1
GI50 [1]: > 100 µM | RatioGI50 [3]: 5 | GI50 [2]: 85.8 µM
